Test results as given in ChEMBL document CHEMBL4339192, “De Novo Designed Amphipathic α-Helical Antimicrobial Peptides Incorporating Dab and Dap Residues on the Polar Face To Treat the Gram-Negative Pathogen, Acinetobacter baumannii” (J Med Chem, 2019).
≈ marks a conversion by molar mass, not a printed value. Where a SMILES comes first, the peptide text is derived from it. [ ]: non-standard residue; d: D form. dOrn = NCCC[C@@H](N)C(=O)O

Tests used:
Assay type in all cases: functional
[1] = tested on: Acinetobacter baumannii; assay: Antibacterial activity against Acinetobacter baumannii 649 measured after 24 hrs in presence of 25% human serum by microtiter dilution method; details: Acinetobacter baumannii, 649, 24 h
Outline: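 Blood strain 649 was tested by MH broth microdilution with and without 25% (v/v) human serum added to the medium. The test used a final inoculum of 5 × 10^5 cfu/mL and incubation at 37 °C. The ratio is the MIC in serum over the MIC in MH alone.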

[2] = tested on: Acinetobacter baumannii; assay: Antibacterial activity against Acinetobacter baumannii 649 measured after 24 hrs by microtiter dilution method; details: Acinetobacter baumannii, 649, 24 h
Outline: (§1)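 Broth microdilution in Mueller-Hinton (MH) medium. […] Plates were incubated 24 h at 37 °C. MIC was the lowest peptide concentration that inhibited growth, based on three sets of replicates.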

[3] = tested on: Acinetobacter baumannii; assay: Antibacterial activity against Acinetobacter baumannii isolate 1001611 measured after 24 hrs by microtiter dilution method; details: isolate 1001611, 24 h; outline: as §1
[4] = tested on: Acinetobacter baumannii; assay: Antibacterial activity against Acinetobacter baumannii isolate 1021371 measured after 24 hrs by microtiter dilution method; details: isolate 1021371, 24 h; outline: as §1
[5] = tested on: Acinetobacter baumannii; assay: Antibacterial activity against Acinetobacter baumannii isolate 952654 measured after 24 hrs by microtiter dilution method; details: isolate 952654, 24 h; outline: as §1
[6] = tested on: Acinetobacter baumannii; assay: Antibacterial activity against Acinetobacter baumannii isolate 9383370 measured after 24 hrs by microtiter dilution method; details: isolate 9383370, 24 h; outline: as §1
[7] = tested on: Acinetobacter baumannii; assay: Antibacterial activity against Acinetobacter baumannii isolate 961997 measured after 24 hrs by microtiter dilution method; details: isolate 961997, 24 h; outline: as §1
[8] = tested on: Acinetobacter baumannii; assay: Antibacterial activity against Acinetobacter baumannii isolate 1002956 measured after 24 hrs by microtiter dilution method; details: isolate 1002956, 24 h; outline: as §1
[9] = tested on: Acinetobacter baumannii; assay: Antibacterial activity against Acinetobacter baumannii isolate 977751 measured after 24 hrs by microtiter dilution method; details: isolate 977751, 24 h; outline: as §1
[10] = tested on: Acinetobacter baumannii; assay: Antibacterial activity against Acinetobacter baumannii isolate 1035166 measured after 24 hrs by microtiter dilution method; details: isolate 1035166, 24 h; outline: as §1
[11] = tested on: Acinetobacter baumannii; assay: Antibacterial activity against Acinetobacter baumannii isolate 1010282 measured after 24 hrs by microtiter dilution method; details: isolate 1010282, 24 h; outline: as §1
[12] = tested on: Acinetobacter baumannii; assay: Antibacterial activity against Acinetobacter baumannii isolate 1010245 measured after 24 hrs by microtiter dilution method; details: isolate 1010245, 24 h; outline: as §1
[13] = tested on: Acinetobacter baumannii; assay: Antibacterial activity against Acinetobacter baumannii isolate 1017395 measured after 24 hrs by microtiter dilution method; details: isolate 1017395, 24 h; outline: as §1
[14] = tested on: Acinetobacter baumannii; assay: Antibacterial activity against Acinetobacter baumannii isolate 968886 measured after 24 hrs by microtiter dilution method; details: isolate 968886, 24 h; outline: as §1
[15] = tested on: Acinetobacter baumannii; assay: Antibacterial activity against Acinetobacter baumannii isolate 964304 measured after 24 hrs by microtiter dilution method; details: isolate 964304, 24 h; outline: as §1
[16] = tested on: Acinetobacter baumannii; assay: Antibacterial activity against Acinetobacter baumannii isolate 963659 measured after 24 hrs by microtiter dilution method; details: isolate 963659, 24 h; outline: as §1
[17] = tested on: Acinetobacter baumannii; assay: Antibacterial activity against Acinetobacter baumannii isolate 1018887 measured after 24 hrs by microtiter dilution method; details: isolate 1018887, 24 h; outline: as §1
[18] = tested on: Acinetobacter baumannii; assay: Antibacterial activity against Acinetobacter baumannii isolate 1035794 measured after 24 hrs by microtiter dilution method; details: isolate 1035794, 24 h; outline: as §1
[19] = tested on: Acinetobacter baumannii; assay: Antibacterial activity against Acinetobacter baumannii isolate 981650 measured after 24 hrs by microtiter dilution method; details: isolate 981650, 24 h; outline: as §1
[20] = tested on: Acinetobacter baumannii; assay: Antibacterial activity against Acinetobacter baumannii isolate 965463 measured after 24 hrs by microtiter dilution method; details: isolate 965463, 24 h; outline: as §1
[21] = tested on: Acinetobacter baumannii; assay: Antibacterial activity against polymyxin B/colistin-resistant Acinetobacter baumannii M89963 measured after 24 hrs by microtiter dilution method; details: M89963, 24 h; outline: as §1
[22] = tested on: Acinetobacter baumannii; assay: Antibacterial activity against polymyxin B/colistin-resistant Acinetobacter baumannii M89955 measured after 24 hrs by microtiter dilution method; details: M89955, 24 h; outline: as §1
[23] = tested on: Acinetobacter baumannii; assay: Antibacterial activity against polymyxin B/colistin-resistant Acinetobacter baumannii M89953 measured after 24 hrs by microtiter dilution method; details: M89953, 24 h; outline: as §1
[24] = tested on: Acinetobacter baumannii; assay: Antibacterial activity against polymyxin B/colistin-resistant Acinetobacter baumannii M89952 measured after 24 hrs by microtiter dilution method; details: M89952, 24 h; outline: as §1
[25] = tested on: Acinetobacter baumannii; assay: Antibacterial activity against polymyxin B/colistin-resistant Acinetobacter baumannii M89951 measured after 24 hrs by microtiter dilution method; details: M89951, 24 h; outline: as §1
[26] = tested on: Acinetobacter baumannii; assay: Antibacterial activity against polymyxin B/colistin-resistant Acinetobacter baumannii M89949 measured after 24 hrs by microtiter dilution method; details: M89949, 24 h; outline: as §1
[27] = tested on: Acinetobacter baumannii; assay: Antibacterial activity against polymyxin B/colistin-resistant Acinetobacter baumannii M89941 measured after 24 hrs by microtiter dilution method; details: M89941, 24 h; outline: as §1
[28] = tested on: Acinetobacter baumannii; assay: Antibacterial activity against Acinetobacter baumannii isolate 1007660 measured after 24 hrs by microtiter dilution method; details: isolate 1007660, 24 h; outline: as §1
[29] = tested on: Acinetobacter baumannii; assay: Antibacterial activity against Acinetobacter baumannii isolate 963618 measured after 24 hrs by microtiter dilution method; details: isolate 963618, 24 h; outline: as §1

Structure (SMILES)	MIC [1] [µM]	MIC [2] [µM]	MIC [3] [µM]	MIC [4] [µM]	MIC [5] [µM]	MIC [6] [µM]	MIC [7] [µM]	MIC [8] [µM]	MIC [9] [µM]	MIC [10] [µM]	MIC [11] [µM]	MIC [12] [µM]	MIC [13] [µM]	MIC [14] [µM]	MIC [21] [µM]	MIC [22] [µM]	MIC [23] [µM]	MIC [25] [µM]	MIC [26] [µM]	MIC [27] [µM]	other results
CC(=O)N[C@H](CCCCN)C(=O)N[C@H](CC(C)C)C(=O)N[C@H](CCCCN)C(=O)N[C@H](CO)C(=O)N[C@H](CC(C)C)C(=O)N[C@H](CC(C)C)C(=O)N[C@H](CCCCN)C(=O)N[C@@H](C(=O)N[C@H](CC(C)C)C(=O)N[C@H](CO)C(=O)N[C@H](CCCCN)C(=O)N[C@H](C)C(=O)N[C@H](CCCCN)C(=O)N[C@H](C)C(=O)N[C@H](C)C(=O)N[C@H](CCCCN)C(=O)N[C@H](CC(C)C)C(=O)N[C@H](CCCCN)C(=O)N[C@@H](C(=O)N[C@H](CC(C)C)C(=O)N[C@H](CC(C)C)C(=O)N[C@H](CCCCN)C(=O)N[C@H](C)C(=O)N[C@H](CC(C)C)C(=O)N[C@H](CO)C(=O)N[C@H](CCCCN)C(N)=O)[C@H](C)O)[C@H](C)O (Ac-[dK][dL][dK][dS][dL][dL][dK][dT][dL][dS][dK][dA][dK][dA][dA][dK][dL][dK][dT][dL][dL][dK][dA][dL][dS][dK]-NH2)	0.3	0.3 (≈ 0.86 µg/mL)	0.7 (≈ 2.01 µg/mL)	0.7 (≈ 2.01 µg/mL)	0.7 (≈ 2.01 µg/mL)	0.7 (≈ 2.01 µg/mL)	1.4 (≈ 4.01 µg/mL)	0.3 (≈ 0.86 µg/mL)	0.3 (≈ 0.86 µg/mL)	0.7 (≈ 2.01 µg/mL)	0.7 (≈ 2.01 µg/mL)	0.7 (≈ 2.01 µg/mL)	0.7 (≈ 2.01 µg/mL)	0.7 (≈ 2.01 µg/mL)	0.7 (≈ 2.01 µg/mL)	0.3 (≈ 0.86 µg/mL)	0.7 (≈ 2.01 µg/mL)	0.3 (≈ 0.86 µg/mL)	0.7 (≈ 2.01 µg/mL)	0.3 (≈ 0.86 µg/mL)	MIC [15]: 1.4 µM (≈ 4.01 µg/mL); MIC [16]: 0.7 µM (≈ 2.01 µg/mL); MIC [17]: 0.7 µM (≈ 2.01 µg/mL); MIC [18]: 0.7 µM (≈ 2.01 µg/mL); MIC [19]: 0.7 µM (≈ 2.01 µg/mL); MIC [20]: 0.7 µM (≈ 2.01 µg/mL); MIC [24]: 0.7 µM (≈ 2.01 µg/mL)
CC(=O)N[C@H](CCCCN)C(=O)N[C@H](CC(C)C)C(=O)N[C@H](CCCCN)C(=O)N[C@H](CO)C(=O)N[C@H](CC(C)C)C(=O)N[C@H](CC(C)C)C(=O)N[C@H](CCCCN)C(=O)N[C@@H](C(=O)N[C@H](CC(C)C)C(=O)N[C@H](CO)C(=O)N[C@H](CCCCN)C(=O)N[C@H](C)C(=O)N[C@H](CCCCN)C(=O)N[C@H](C)C(=O)N[C@H](C)C(=O)N[C@H](CCCCN)C(=O)N[C@H](CC(C)C)C(=O)N[C@H](CCCCN)C(=O)N[C@@H](C(=O)N[C@H](CC(C)C)C(=O)N[C@H](CC(C)C)C(=O)N[C@H](CCCCN)C(=O)N[C@H](C)C(=O)N[C@H](CC(C)C)C(=O)N[C@H](CO)C(=O)N[C@H](CO)C(N)=O)[C@H](C)O)[C@H](C)O (Ac-[dK][dL][dK][dS][dL][dL][dK][dT][dL][dS][dK][dA][dK][dA][dA][dK][dL][dK][dT][dL][dL][dK][dA][dL][dS][dS]-NH2)	0.7	0.7 (≈ 1.98 µg/mL)	0.7 (≈ 1.98 µg/mL)	1.4 (≈ 3.95 µg/mL)	1.4 (≈ 3.95 µg/mL)	0.7 (≈ 1.98 µg/mL)	1.4 (≈ 3.95 µg/mL)	0.7 (≈ 1.98 µg/mL)	0.7 (≈ 1.98 µg/mL)	1.4 (≈ 3.95 µg/mL)	1.4 (≈ 3.95 µg/mL)	0.7 (≈ 1.98 µg/mL)	1.4 (≈ 3.95 µg/mL)	0.7 (≈ 1.98 µg/mL)	0.7 (≈ 1.98 µg/mL)	0.7 (≈ 1.98 µg/mL)	1.5 (≈ 4.24 µg/mL)	0.7 (≈ 1.98 µg/mL)	0.7 (≈ 1.98 µg/mL)	0.7 (≈ 1.98 µg/mL)	MIC [28]: 0.7 µM (≈ 1.98 µg/mL); MIC [15]: 1.4 µM (≈ 3.95 µg/mL); MIC [16]: 1.4 µM (≈ 3.95 µg/mL); MIC [29]: 0.7 µM (≈ 1.98 µg/mL); MIC [17]: 1.4 µM (≈ 3.95 µg/mL); MIC [18]: 1.4 µM (≈ 3.95 µg/mL); MIC [20]: 0.7 µM (≈ 1.98 µg/mL); MIC [24]: 0.7 µM (≈ 1.98 µg/mL)
CC(=O)N[C@H](CCCCN)C(=O)N[C@H](CC(C)C)C(=O)N[C@H](CCCN)C(=O)N[C@H](CO)C(=O)N[C@H](CC(C)C)C(=O)N[C@H](CC(C)C)C(=O)N[C@H](CCCN)C(=O)N[C@@H](C(=O)N[C@H](CC(C)C)C(=O)N[C@H](CO)C(=O)N[C@H](CCCN)C(=O)N[C@H](C)C(=O)N[C@H](CCCCN)C(=O)N[C@H](C)C(=O)N[C@H](C)C(=O)N[C@H](CCCCN)C(=O)N[C@H](CC(C)C)C(=O)N[C@H](CCCN)C(=O)N[C@@H](C(=O)N[C@H](CC(C)C)C(=O)N[C@H](CC(C)C)C(=O)N[C@H](CCCN)C(=O)N[C@H](C)C(=O)N[C@H](CC(C)C)C(=O)N[C@H](CO)C(=O)N[C@H](CCCN)C(N)=O)[C@H](C)O)[C@H](C)O (Ac-[dK][dL][dOrn][dS][dL][dL][dOrn][dT][dL][dS][dOrn][dA][dK][dA][dA][dK][dL][dOrn][dT][dL][dL][dOrn][dA][dL][dS][dOrn]-NH2)	–	0.4 (≈ 1.11 µg/mL)	–	–	–	–	–	–	–	–	–	–	–	–	0.4 (≈ 1.11 µg/mL)	0.4 (≈ 1.11 µg/mL)	0.4 (≈ 1.11 µg/mL)	0.7 (≈ 1.95 µg/mL)	0.7 (≈ 1.95 µg/mL)	0.7 (≈ 1.95 µg/mL)	–
